The source of these data is ChEMBL document CHEMBL1143345, “Towards Gram-negative antivirulence drugs: new inhibitors of HldE kinase” (Bioorg Med Chem, 2009).

Activity calls are given as the source filed them. No cut-off for these calls is given here.

Data set [1] is described as follows: Inhibition of Escherichia coli O18:K1 C7 HldE by luminescent assay. A digest of the protocol: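 His-tagged E. coli O18:K1 C7 HldE (3 nM) pre-incubated 30 min at room temperature with inhibitor (≤5% DMSO). Then H-7-P 0.2 uM and ATP 0.2 uM added for 40 min in pH 7.5 Hepes, 1 mM MnCl2, 25 mM KCl, 0.012% Triton X-100, 1 mM DTT. ATP depletion read by luciferase luminescence; IC50 from 6–10 concentrations, means of three experiments.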

Data set [2] has as its system Escherichia coli. In words: Activity of Escherichia coli O18:K1 C7 HldE in presence of 50 uM ATP. In outline: (§1)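 His-tagged E. coli O18:K1 C7 HldE kinase steady-state kinetics, pH 7.5 with 1 mM MnCl2, 25 mM KCl, 5% DMSO. H-7-P Km measured at fixed ATP 50 uM or 0.3 uM; ADP formation followed by PK/LDH-coupled NADH fluorescence (ex 360, em 520 nm), read kinetically; values ± SD.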

The test system of data set [3] is Escherichia coli. Description: Activity of Escherichia coli O18:K1 C7 HldE in presence of 0.3 uM ATP. A digest of the protocol: as §1
Data set [4] is described as follows: Inhibition of Neisseria meningitidis 2C43 HldA by luminescent assay. A digest of the protocol: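 His-tagged N. meningitidis 2C43 HldA (20 nM) pre-incubated 30 min at room temperature with inhibitor, then H-7-P 0.2 uM and ATP 0.2 uM added for 40 min. Buffer pH 7.5 Hepes, 1 mM MnCl2, 25 mM KCl, 0.012% Triton X-100, 1 mM DTT. Residual ATP measured by luciferase/luciferin luminescence; IC50 fitted from 6–10 concentrations.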

The next data set deals with T1, Ribokinase (Escherichia coli K-12, UniProt P0A9J6).
T1 sequence (P0A9J6 whole entry): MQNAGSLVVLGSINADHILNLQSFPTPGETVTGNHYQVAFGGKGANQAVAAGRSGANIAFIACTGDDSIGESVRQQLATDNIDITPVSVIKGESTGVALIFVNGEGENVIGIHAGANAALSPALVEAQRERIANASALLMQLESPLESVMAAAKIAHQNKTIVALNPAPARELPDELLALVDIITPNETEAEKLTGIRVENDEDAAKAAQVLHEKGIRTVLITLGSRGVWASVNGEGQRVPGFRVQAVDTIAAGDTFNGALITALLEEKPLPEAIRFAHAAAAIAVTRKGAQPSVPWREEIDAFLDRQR
In words: Inhibition of Escherichia coli K12 MG1655 ribokinase by luminescent assay. In outline: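 His-tagged E. coli K12 MG1655 ribokinase (0.6 nM) in pH 7.5 Hepes buffer with 1 mM MnCl2, 25 mM KCl, 0.012% Triton X-100, 1 mM DTT. Inhibitor pre-incubated 30 min at room temperature, then D-ribose 3 uM and ATP 3 uM added for 40 min. Remaining ATP detected by luciferase/luciferin luminescence; IC50 fitted from 6–10 concentrations.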

Data set [5] is described as follows: Inhibition of Escherichia coli O18:K1 C7 HldE by fluorescent assay. A digest of the protocol: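 Coupled fluorescent HldE-kinase assay: His-tagged E. coli O18:K1 C7 HldE (66 pM), 30 min inhibitor pre-incubation at room temperature, then H-7-P 1 uM, ATP 50 uM with PK/PEP/LDH/NADH. pH 7.5 Hepes, 1 mM MnCl2, 25 mM KCl, 0.012% Triton X-100, 1 mM DTT. NADH fluorescence read kinetically; Ki derived, substrate levels varied for competition.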

For data set [6], the system named is Escherichia coli. In words: Inhibition of Escherichia coli O18:K1 C7 HldE in presence of Triton-X100 by luminescent assay.
In data set [7] the test system is Escherichia coli. Description: Inhibition of Escherichia coli O18:K1 C7 HldE in presence of D-glycero-D-manno-heptose-7-phosphate by luminescent assay.
The subject of data set [8] is Escherichia coli. Description: Activity of Escherichia coli O18:K1 C7 HldE in presence of 1.8 uM D-glycero-D-manno-heptose-7-phosphate. A digest of the protocol:
(§2)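 His-tagged HldE, Ni-NTA purified, steady-state kinetics with ATP varied at fixed H-7-P. Conditions are pH 7.5 with 1 mM MnCl2, 25 mM KCl and 5% DMSO in Hepes/Triton X-100/DTT buffer. ADP is detected by a pyruvate kinase/lactate dehydrogenase coupled system, reading NADH fluorescence kinetically (ex 360, em 520 nm). Values ± SD.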

Data set [9] relates to Escherichia coli. In words: Activity of Escherichia coli O18:K1 C7 HldE in presence of 0.2 uM D-glycero-D-manno-heptose-7-phosphate. A digest of the protocol:
as §2

For another data set, the system named is Neisseria meningitidis. Description: Activity of Neisseria meningitidis 2C43 HldA in presence of 0.2 uM D-glycero-D-manno-heptose-7-phosphate. In outline: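 His-tagged HldA, Ni-NTA purified, at 20 nM with 0.2 µM H-7-P and ATP. Buffer is 50 mM Hepes pH 7.5, 1 mM MnCl2, 25 mM KCl, 0.012% Triton X-100 and 1 mM DTT. Reaction runs 40 min at room temperature. ATP depletion is read by luciferase/D-luciferin luminescence.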

Compound in data set [10]: Nc1ncnc2c1ncn2[C@@H]1O[C@H](COP(=O)(O)OP(=O)(O)OP(=O)(O)O)[C@@H](O)[C@H]1O
Description: Activity of Escherichia coli K12 MG1655 ribokinase in presence of 3 uM D-ribose. Conditions: Escherichia coli K-12. In outline: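 His-tagged ribokinase, Ni-NTA purified, at 0.6 nM with 3 µM D-ribose and ATP. Buffer is 50 mM Hepes pH 7.5, 1 mM MnCl2, 25 mM KCl, 0.012% Triton X-100 and 1 mM DTT. Reaction runs 40 min at room temperature. ATP depletion is read by luciferase/D-luciferin luminescence. Values ± SD.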

By IC50 is commonly meant the point on the concentration scale where inhibition reaches its midpoint. Read a low IC50 as inhibition by little substance. `O=C(O)CN(Cc1ccccn1)C(=O)c1ccc(-c2ccccc2)cc1`: in [1], the IC50 is above 300 µM.
By Km is commonly meant the substrate concentration at which the rate is half of its maximum. `O=P(O)(O)OC[C@@H](O)[C@H]1OC(O)[C@@H](O)[C@@H](O)[C@@H]1O` (stereo partly drawn): the Km in the data set on Escherichia coli [2] turned out to be 0.6 µM; in the data set on Escherichia coli [3] it was 0.23 µM.
Turning to `Cc1oc(-c2ccccc2)nc1C(=O)N(CC(=O)O)Cc1ccncc1`, the IC50 in data set [1] was above 300 µM.
The same measure, in the same setting: with `Cc1oc(-c2ccc(C(F)(F)F)cc2)nc1C(=O)N(CC(=O)O)Cc1ccccn1` the figure was 142 µM; with `COc1cccc(-c2nc(C)c(C(=O)N(CC(=O)O)Cc3nc4ccccc4s3)s2)c1`, 0.42 µM; with `O=C(O)CN(Cc1ccccn1)C(=O)c1ccc(-c2ccccc2)o1`, 100 µM.
For the molecule `Cc1oc(-c2cccc([N+](=O)[O-])c2)nc1C(=O)N(CC(=O)O)Cc1ccccn1`, the IC50 is 5.8 µM in data set [1], above 300 µM in [4] and above 300 µM against Ribokinase.
On to `Cc1oc(-c2ccc(N)cc2)nc1C(=O)N(CC(=O)O)Cc1ccccn1`, for which half-maximal inhibition in data set [1] (IC50) was put at 22 µM.
Molecule `Cc1oc(-c2ccccc2N)nc1C(=O)N(CC(=O)O)Cc1ccccn1` registered an IC50 in data set [1] of 31 µM.
In data set [1], `Cc1oc(-c2cccc(Br)c2)nc1C(=O)N(CC(=O)O)Cc1ccccn1` showed an IC50 of 10 µM.
Same read-out and setting: for `Cc1oc(-c2cccc(NC(=O)C3CC3)c2)nc1C(=O)N(CC(=O)O)Cc1ccccn1` the value was 14 µM; for `COc1cccc(-c2nc(C)c(C(=O)N(CC(=O)O)Cc3ccccn3)o2)c1`, 17 µM; for `Cc1onc(-c2ccccc2)c1C(=O)N(CC(=O)O)Cc1ccccn1`, above 300 µM.
Same read-out and setting: with `Cc1oc(-c2ccccc2)nc1C(=O)N(CC(=O)O)Cc1nccs1` the figure was 110 µM; with `Cc1oc(-c2ccccc2)nc1C(=O)N(CC(=O)O)Cc1cccnc1`, above 300 µM.
Take `CC(=O)c1cccc(-c2nc(C)c(C(=O)N(CC(=O)O)Cc3ccccn3)s2)c1`: half-maximal inhibition in data set [1] (IC50) required 216 µM.
With `Cc1nc(-c2ccccc2)sc1C(=O)N(CC(=O)O)Cc1ccccn1`, it took 52 µM to reach half-maximal inhibition in [1] (IC50).
On the same count and under the same terms, with `Cc1nc(-c2ccccc2)oc1C(=O)N(CC(=O)O)Cc1ccccc1N` the figure was above 300 µM.
What is called Ki is the equilibrium dissociation constant of an inhibitor or competing ligand from its target. A higher Ki goes with lower affinity. `Cc1nc(-c2ccccc2)oc1C(=O)N(CC(=O)O)Cc1ccccn1` returned an IC50 in [1] of 69 µM. This molecule also registered a Ki in data set [5] of 38 µM. Also, the outcome with Escherichia coli [6] and in the data set with Escherichia coli [7] was Active.
As to `Cc1oc(-c2ccc(Br)cc2)nc1C(=O)N(CC(=O)O)Cc1ccccn1`, in [1], the midpoint of inhibition, the IC50, lay at 27 µM.
On to `Cc1oc(-c2cccc(N)c2)nc1C(=O)N(CC(=O)O)Cc1ccccn1`, for which inhibition in [1] was half-maximal at 153 µM (IC50).
The same measure, in the same setting: with `Cc1oc(-c2cccc(-c3ccn[nH]3)c2)nc1C(=O)N(CC(=O)O)Cc1nc2ccccc2s1` the figure was 0.11 µM.
Turning to `Cn1nc(-c2ccccc2)cc1C(=O)N(CC(=O)O)Cc1ccccn1`, the IC50 in data set [1] was 57 µM.
Still for that read-out and setting: with `Cc1oc(-c2cccc(N3CCOCC3)c2)nc1C(=O)N(CC(=O)O)Cc1ccccn1` the figure was 70 µM.
Take `Cc1nc(-c2cccc([N+](=O)[O-])c2)sc1C(=O)N(CC(=O)O)Cc1nc2ccccc2s1`: the IC50 is 0.5 µM in data set [1], 75 µM in data set [4] and above 300 µM at Ribokinase.
As for `COc1cccc(-c2nc(C)c(C(=O)N(CC(=O)O)Cc3nc4ccccc4s3)o2)c1`, the IC50 is 0.27 µM in data set [1], 6 µM in data set [4] and above 300 µM at Ribokinase.
With `Cc1oc(-c2ccccc2)nc1C(=O)N(CC(=O)O)Cc1ccco1`, in data set [1], the IC50 was above 300 µM.
On the same count and under the same terms, for `CC(=O)Nc1cccc(-c2nc(C(=O)N(CC(=O)O)Cc3ccccn3)c(C)o2)c1` the value was 28 µM.
On to `COc1ccc(-c2nc(C(=O)N(CC(=O)O)Cc3ccccn3)c(C)o2)cc1`, for which the IC50 in data set [1] is 75 µM.
Same read-out and setting: for `Cc1oc(-c2cccc(C(F)(F)F)c2)nc1C(=O)N(CC(=O)O)Cc1ccccn1` the value was 35 µM.
As for `COc1cccc(-c2nc(C(=O)N(CC(=O)O)Cc3ccccn3)c(C)o2)c1`, the IC50 was 15 µM in [1], above 300 µM in data set [4] and above 300 µM at Ribokinase.
As for `Cc1nc(-c2ccc(N)c([N+](=O)[O-])c2)sc1C(=O)N(CC(=O)O)Cc1ccccn1`, the IC50 in data set [1] is 13 µM.
The same measure, in the same setting: for `Cc1oc(-c2ccc([N+](=O)[O-])cc2)nc1C(=O)N(CC(=O)O)Cc1ccccn1` the value was 151 µM.
In the case of `COc1cccc(-c2nc(C(=O)N(CC(=O)O)Cc3ccc4ccccc4n3)c(C)o2)c1`, in [1], half-maximal inhibition (IC50) required 12 µM.
In turn, `Cc1oc(-c2ccccc2)nc1C(=O)N(CC(=O)O)Cc1ccccc1` displayed an IC50 in [1] above 300 µM.
The molecule `Cc1oc(-c2ccccc2)nc1C(=O)N(CC(=O)O)Cc1ccccn1` gave a 50% inhibitory concentration (IC50) in data set [1] of 51 µM.
The same measure, in the same setting: with `Cc1oc(-c2ccccc2Br)nc1C(=O)N(CC(=O)O)Cc1ccccn1` the figure was 44 µM.
For the molecule `Cc1nc(-c2ccc3[nH]ccc3c2)sc1C(=O)N(CC(=O)O)Cc1nc2ccccc2s1`, the IC50 in [1] is 0.33 µM; in [4], 8.5 µM; against Ribokinase, above 100 µM.
In [1], `Cc1oc(-c2ccccc2)cc1C(=O)N(CC(=O)O)Cc1ccccn1` had an IC50 of 42 µM.
Turning to `Nc1ncnc2c1ncn2[C@@H]1O[C@H](COP(=O)(O)OP(=O)(O)OP(=O)(O)O)[C@@H](O)[C@H]1O`, the Km in the data set on Escherichia coli [8] was 147 µM; in the data set on Escherichia coli [9], above 0.8 µM; in the data set with Neisseria meningitidis, above 0.4 µM.
With `Cc1oc(-c2ccccc2[N+](=O)[O-])nc1C(=O)N(CC(=O)O)Cc1ccccn1`, the IC50 in data set [1] amounted to 141 µM.
`Cc1nc(-c2ccc3ccccc3c2)sc1C(=O)N(CC(=O)O)Cc1nc2ccccc2s1`: the IC50 is 0.48 µM in data set [1], 12 µM in data set [4] and above 33 µM against Ribokinase.
In data set [1], `Cc1nc(-c2cccc(S(C)(=O)=O)c2)sc1C(=O)N(CC(=O)O)Cc1nc2ccccc2s1` showed an IC50 of 75 µM.
On the same count and under the same terms, with `COc1cc(-c2nc(C)c(C(=O)N(CC(=O)O)Cc3nc4ccccc4s3)s2)ccc1N` the figure was 0.26 µM.

B1: Ribokinase (Escherichia coli K-12), P0A9J6 (protein)
chain: T1 sequence (P0A9J6 whole entry)
B1: in [10], the Km came to 18 µM.
